# Arr AP2 block: inhibitors of human beta-arrestin and AP2 interaction; FITC-arrestin peptide / GST-AP2 beads, flow cytometry; AP2 beta2 appendage carries R879A mutation; hit rate 0.31% among 340,000; inhibition, % at 10 µM;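 active means inhibition above a set limit, near 3 SD of compounds lacking own fluorescence, cut at about 54% in these data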;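 further: plate controls were DMSO wells for no effect and 5 µM unlabelled arrestin peptide for full effect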
#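 Material – AP2 appendage R879A on GSH beads · Buffer or medium – PBS with 0.05% Tween 20 and 0.1% BSA · Probe or stimulus – fluorescein-tagged arrestin peptide at 50 nM final · Incubation – compound with beads 12 min RT, then probe 1 h RT · Detection – high-throughput flow cytometry of beads, ex 488, em 535 nm · Evaluation – percent response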
# APOBEC3G inh: inhibitors of human APOBEC3G DNA deaminase | Q9HC16 | recombinant A3G, ssDNA deamination FAM/TAMRA fluorescence | AID 493012 | inhibition, % at 20 µM | hit rate 0.28% among 330,000;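 active means inhibition of at least 40% at 20 µM, with no more than 30% in the related APOBEC3A deaminase screen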;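 further: plate controls were DMSO wells with A3G for no effect and wells lacking A3G enzyme for full effect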
# Target sequence (Q9HC16 whole entry, looked up): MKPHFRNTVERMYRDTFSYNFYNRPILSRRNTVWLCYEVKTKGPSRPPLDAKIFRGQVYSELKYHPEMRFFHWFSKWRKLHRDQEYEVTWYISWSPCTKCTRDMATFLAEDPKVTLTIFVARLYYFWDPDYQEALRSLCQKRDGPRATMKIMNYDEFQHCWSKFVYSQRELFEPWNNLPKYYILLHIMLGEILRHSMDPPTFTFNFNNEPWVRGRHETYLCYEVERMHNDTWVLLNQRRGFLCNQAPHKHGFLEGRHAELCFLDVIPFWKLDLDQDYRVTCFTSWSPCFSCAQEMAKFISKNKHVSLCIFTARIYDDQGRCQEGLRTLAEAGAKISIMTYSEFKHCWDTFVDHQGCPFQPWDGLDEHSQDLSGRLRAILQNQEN
# APOBEC3A inh: inhibitors of human APOBEC3A DNA deaminase; P31941; hit rate 0.41% among 330,000; AID 493011; inhibition, % at 20 µM; recombinant A3A, FAM/TAMRA ssDNA deamination fluorescence;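 active means at least 40% inhibition at 20 µM here, with at most 30% in a related deaminase screen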;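 further: plate controls were A3A with DMSO for no effect and wells lacking A3A enzyme for full effect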
# Target sequence (P31941 whole entry, looked up): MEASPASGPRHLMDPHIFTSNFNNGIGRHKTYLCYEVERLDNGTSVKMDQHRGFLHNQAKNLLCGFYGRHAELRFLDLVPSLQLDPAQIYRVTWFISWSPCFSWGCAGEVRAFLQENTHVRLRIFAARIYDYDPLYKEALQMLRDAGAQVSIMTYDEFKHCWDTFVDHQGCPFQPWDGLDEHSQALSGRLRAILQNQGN
# AHR activator: activators of human aryl hydrocarbon receptor. AHR-responsive luciferase reporter cells, luminescence. P35869. hit rate 2.5% among 320,000. activation, % at 5 µM; in the data active means activation above about 47%;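 further: 0% = vehicle wells and 100% = reference agonist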
# PolyA inh: blocks polyadenylation in yeast reporter cells. S. cerevisiae SKY197-pL101 polyadenylation reporter, beta-gal luminescence; efflux-impaired pdr1/pdr3 knockout yeast; score 100 = 6 SD above DMSO. activity score, % at 12 µM. hit rate 0.02% among 300,000. AID 1875;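 active means lowest replicate activity score at least 50, where 100 means six control SD above control mean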;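 further: yeast exposed to compound for 9 h at 30 °C; higher score means more reporter readthrough which indicates perturbed polyadenylation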
# UCH37 DUB inh: blocks the human deubiquitinase UCH37 | Q9Y5K5 | purified proteasome/UCH37, Ub-AMC cleavage fluorescence | inhibition, % (no concentration beside the values) | hit rate 0.33% among 330,000;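 active means mean inhibition over replicate wells above about 20%, limit read from the data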;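 further: 0% = compound-free wells with enzyme and 100% = wells lacking proteasome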
#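 Assay system: Proteasome-bound UCH37. Buffer or medium: pH 7.4 Tris-HCl (50 mM) with ovalbumin, ATP-MgCl2, DTT. Incubation: 30 min preincubation with enzyme, 25 min cleavage at room temperature. Measured by: fluorescence, ex 355 nm, em 460 nm. Read-out basis: percent inhibition. Control set: wells without proteasome as full block, compound-free enzyme plus substrate as uninhibited.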
# Arr-AP2 CP1: human beta-arrestin and AP2 interaction inhibition, cherry pick | hit rate 2% among 1,300 | GST-AP2 beads, FITC arrestin peptide binding, flow cytometry; GST-fused beta2-adaptin appendage, R879A mutant | inhibition, % at 10 µM | shares compounds with Arr AP2 block;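 active means inhibition above a set limit, roughly 3 SD of non-fluorescent compound noise, cut at about 38% in these data; inactive means inhibition at or below that limit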;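 further: loss of bead fluorescence from 50 nM FITC arrestin peptide bound to appendage; 0% = negative control wells and 100% = excess unlabelled arrestin peptide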
# GST GSH counter: GST-GSH bead binding interference, counter-screen. shares compounds with Arr AP2 block. GST-fluorescein binding to GSH beads, fluorescence. inhibition, % at 10 µM. hit rate 2% among 1,300. AID 588338;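 active means inhibition above 50%, about 3 SD of the inhibition seen with non-fluorescent compounds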;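 further: fluorescein maleimide labelled GST captured on 4 micron glutathione beads; higher means more loss of bead fluorescence from quenching or blocked binding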
# The depositor's hits bear a star; ? = inconclusive; / = no result shown. In the library only some 3.4% were active in any assay of this set; here they are far more common.
SMILES,Arr AP2 block,APOBEC3G inh,APOBEC3A inh,AHR activator,PolyA inh,UCH37 DUB inh,Arr-AP2 CP1,GST GSH counter
COCC(C)n1c(SCC(=O)NC(=O)Nc2ccc3c(c2)OCCO3)nc2ccccc2c1=O (stereo unspecified),55.5*,-1.2,2.9,-0.2,3.2,1.5,8.2,-11.2
O=c1c(Cc2c(F)cccc2Cl)c(O)ccn1CCCn1ccnc1,62.7*,-2.3,-4.9,12.0,22.6,0.1,-2.6,-6.8
COc1ccc(CCNC(=O)COC(=O)c2ccc([N+](=O)[O-])o2)cc1,-7.9,3.0,4.1,-1.0,/,18.2,/,/
COc1cccc(-n2c(-c3ccco3)nc3nc4ccccc4nc32)c1,75.3*,0.6,-1.4,1.3,-6.5,-85.5,64.8*,174.4*
COCCCn1c(C)nnc1SCC(=O)NCc1ccco1,54.5*,-1.1,2.8,4.0,-0.6,1.1,5.8,0.1
COc1ccc(NC(=O)CCCCn2c(=O)[nH]c3ccccc3c2=O)cc1,4.6,-0.5,3.2,3.0,18.6,1.7,-2.8,-3.0
O=C(N/N=C/c1cccc([N+](=O)[O-])c1)c1cccc(Br)c1,104.3*,-3.0,-3.7,12.9,0.3,/,12.8,60.3*
O=C(CN1c2ccccc2S(=O)(=O)c2ccccc21)NCc1ccccc1,63.9*,-2.1,-3.9,6.5,-6.5,-5.6,-6.0,-3.8
Cn1nc(C(=O)N2CCN(c3ccc(Cl)cc3)CC2)c2c1-c1ccccc1S(=O)(=O)C2,55.2*,2.5,2.9,1.3,-4.4,0.8,-6.7,-14.0
COc1ccc(C(=O)NC2CCC(O)CC2)cc1S(=O)(=O)NCc1ccc(Cl)cc1 (stereo unspecified),80.0*,-6.2,-0.7,-1.1,/,0.8,-0.9,-8.4
O=C(CCn1c(=S)[nH]c2ccccc2c1=O)Nc1ccc(F)cc1,74.4*,-6.3,-5.5,-5.9,3.1,2.3,13.8,83.8*
CCOc1ccc(S(=O)(=O)N2CCOCC2)cc1NC(=O)c1ccccc1F,19.2,-7.9,-3.5,1.9,9.0,-5.0,/,/
COc1ccc(S(=O)(=O)N2CCOCC2)cc1NC(=O)c1ccncc1,1.7,-3.8,0.2,1.0,/,-1.8,-5.6,-2.0
CCc1ccc(Nc2n[n+](-c3ccccc3)c(-c3ccc(SC)cc3)s2)cc1,1.1,-16.4,-10.6,24.4,0.3,0.9,/,/
O=C(O)c1cc(NN=Cc2ccc3c(c2)OCCO3)ccc1Cl,/,/,/,/,/,8.9,/,/
FC(F)(F)c1ccc(Cl)c(NC(=S)NN=Cc2ccccc2C(F)(F)F)c1,/,/,/,/,/,6.3,/,/
S=c1[nH]nc(-c2ccccn2)n1N=Cc1cccs1,/,/,/,/,/,5.1,/,/
O=C(Nc1ccc(F)cc1)Nc1nnc(COc2ccccc2F)s1,105.7*,6.5,0.6,5.8,0.4,4.2,-7.8,34.3
COC(=O)Oc1ccc(C=NNC(=O)CSCc2ccccc2Br)cc1OC,/,/,/,/,/,4.3,/,/
COc1ccc(NC(=O)c2cc(C)nc3ccccc23)cc1S(=O)(=O)N1CCOCC1,6.0,-3.6,-0.3,0.2,/,3.2,-9.6,-4.8
COC(=O)c1ccc(CNC(=O)C2CCC(=O)N(CCc3ccccc3)C2)cc1 (stereo unspecified),1.5,-6.4,-4.6,/,15.3,-0.2,-9.0,0.6
O=C(/C=C/c1ccc(F)cc1)Nc1ccc(S(=O)(=O)N2CCOCC2)cc1,54.0*,-0.4,1.3,-5.8,0.6,-1.8,-5.5,10.2
O=C(NN=Cc1c[nH]c2ccccc12)c1ccc2c(c1)OCCO2,/,/,/,/,/,4.4,/,/
N#C/C(=C/c1ccc(N2CCCCC2)o1)C(=O)Nc1ccc(Cl)cc1,7.3,-69.6,-30.8,8.2,-15.3,0.0,/,/
CCOc1ccc(-c2nc(CSCC(=O)NCc3ccco3)c(C)o2)cc1,98.4*,0.8,0.1,-7.3,8.9,4.1,5.1,-6.8
SMILES,Arr AP2 block,APOBEC3G inh,APOBEC3A inh,AHR activator,PolyA inh,UCH37 DUB inh,Arr-AP2 CP1,GST GSH counter
O=[N+]([O-])c1ccc(/C=C/c2ccc3cccc(O)c3n2)cc1,56.6*,-3.9,-3.2,8.7,-10.8,8.2,-7.8,-5.4
COc1cc(C(=O)NCCNc2nc3cc(C)ccc3cc2C#N)cc(OC)c1OC,-2.5,-6.5,-2.4,6.5,26.2,-129.3,/,/
CC(=NNC(=O)c1ccc(CN2CCOCC2)cc1)c1ccc(NC(=O)c2ccccc2)cc1,/,/,/,/,/,-9.4,/,/
COc1cc(-c2c(C(C)=O)c(C)nc3c2C(=O)c2ccccc2-3)cc(OC)c1OC,59.2*,-7.6,-1.1,/,3.2,4.7,5.7,-1.6
COc1cccc(CNc2ncnc3cc(Cl)ccc23)c1,-1.1,/,/,/,-0.4,4.4,/,/
Cc1c(C(=O)NC(C)c2ccccn2)oc2c(Cl)cccc12 (stereo unspecified),73.7*,-10.4,-0.5,/,/,0.5,-10.8,-9.9
Cc1ccc(S(=O)(=O)N=C(CN2CCOCC2)N2CCCC2)cc1,/,/,/,/,/,3.4,/,/
COc1ccc(CC(=O)NN=C(C)CC(=O)Nc2cccc(F)c2)cc1,/,/,/,/,/,1.3,/,/
Cc1ccc(NC(=O)Nc2cnccn2)c(C)c1,-0.1,1.6,-2.1,1.3,8.3,2.1,-8.5,-1.1
CCOC(=O)C1=C(COC(=O)COc2cccc(C)c2C)NC(=O)NC1C (stereo unspecified),-10.5,-2.1,0.2,0.3,/,-2.2,0.2,3.2
CCC(=O)NC(Cc1ccccc1)c1nc2ccccc2[nH]1 (stereo unspecified),-2.1,-5.5,-4.5,/,10.7,1.3,/,/
CN(Cc1ccccc1)C(=O)c1cccc(NC(=O)Cc2cccc([N+](=O)[O-])c2)c1,-2.9,-5.6,-2.3,-4.0,/,3.0,/,/
CCOc1ncccc1C(=O)Nc1cccc(S(=O)(=O)N2CCCCC2)c1,19.2,1.6,1.5,1.6,/,1.8,-4.5,-1.2
COc1cccc(NC(=O)COc2coc(CN3CCc4ccccc4C3)cc2=O)c1,59.3*,-0.8,-1.0,-0.9,35.6,0.2,19.6,-1.2
CCOc1ccc(S(=O)(=O)N2CCN(CC)CC2)cc1NC(=O)c1ccccc1F,1.1,-4.0,0.5,-4.6,-6.6,4.1,6.5,1.6
COc1ccc(C=Nn2c(N)c(S(=O)(=O)c3cccs3)c3nc4ccccc4nc32)cc1OC,/,/,/,/,/,-96.9,/,/
O=C(O)CCC(=O)Nc1ccccc1C(=O)NCCc1ccccc1,11.0,-8.9,-0.7,16.4,?,1.2,/,/
O=C(NN=Cc1ccccn1)c1ccc(NC(=O)c2ccc(F)cc2)cc1,/,/,/,/,/,2.1,/,/
c1ccc(Oc2ccc(-c3ccnc4ncnn34)cc2)cc1,-0.3,-2.3,0.3,-0.1,2.5,-4.9,/,/
Cc1ccc(NC(=O)c2oc3ccccc3c2NC(=O)c2ccc3c(c2)OCO3)cc1,-2.5,-9.5,-0.3,7.2,5.6,-21.5,/,/

# Compound activity: PubChem, several laboratories
